# High-throughput results deposited in PubChem BioAssay by several laboratories.
# Rows were chosen to be rich in hits. Some 2.3% of all compounds tested hit in one or more screens of this group.
# CR mimetic SO – caloric restriction mimetics inhibiting age-related superoxide in yeast; S. cerevisiae aged cells, superoxide DHE fluorescence; active compounds read low; superoxide response (% of plate mean), % at 10 µM; hit rate 0.18% among 330,000; AID 2690;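 active = superoxide response under a set limit, about three screen SD below normal, cut at about 65% in these data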;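 note: yeast aged for seven days with compound at 30 °C before DHE staining; 100% = average MFI of all compound-treated wells on the plate with controls excluded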
# TRPC4 act – opens the mouse TRPC4 cation channel | Q9QUQ5 | HEK293 TRPC4beta/mu-opioid, Fluo4 calcium fluorescence; active compounds read high | B-score at 10 µM | hit rate 0.49% among 310,000 | AID 2237;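 active = B-score above 5 SD of library B-scores, and initial fluorescence ratio not above library mean plus 5 SD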;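 note: positive B-score marks a calcium rise read as TRPC4 activation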
#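 Incubation: 45 min room-temperature Fluo4 loading, 110 s read / System: HEK293 cells stably co-expressing mouse TRPC4beta and mu-opioid receptor / Signal: Fluo4 fluorescence, kinetic / Control set: buffer (low) and maximal DAMGO (high) / Measure: integrated baseline-normalised fluorescence ratio, converted to per-well B score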
# TRPC6 inh – mouse TRPC6 channel inhibition. hit rate 1.1% among 310,000. HEK293-TRPC6, membrane potential dye, ACh-evoked depolarization; active compounds read low. B-score at 10 µM. Q61143;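 active = B-score under library mean minus 3 SD, initial fluorescence not abnormally high, positive integrated signal ratio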;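 note: B-score derived from integrated fluorescence ratio over the kinetic read; more negative B-score means stronger inhibition of depolarization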
# Target sequence (Q61143 whole entry, looked up): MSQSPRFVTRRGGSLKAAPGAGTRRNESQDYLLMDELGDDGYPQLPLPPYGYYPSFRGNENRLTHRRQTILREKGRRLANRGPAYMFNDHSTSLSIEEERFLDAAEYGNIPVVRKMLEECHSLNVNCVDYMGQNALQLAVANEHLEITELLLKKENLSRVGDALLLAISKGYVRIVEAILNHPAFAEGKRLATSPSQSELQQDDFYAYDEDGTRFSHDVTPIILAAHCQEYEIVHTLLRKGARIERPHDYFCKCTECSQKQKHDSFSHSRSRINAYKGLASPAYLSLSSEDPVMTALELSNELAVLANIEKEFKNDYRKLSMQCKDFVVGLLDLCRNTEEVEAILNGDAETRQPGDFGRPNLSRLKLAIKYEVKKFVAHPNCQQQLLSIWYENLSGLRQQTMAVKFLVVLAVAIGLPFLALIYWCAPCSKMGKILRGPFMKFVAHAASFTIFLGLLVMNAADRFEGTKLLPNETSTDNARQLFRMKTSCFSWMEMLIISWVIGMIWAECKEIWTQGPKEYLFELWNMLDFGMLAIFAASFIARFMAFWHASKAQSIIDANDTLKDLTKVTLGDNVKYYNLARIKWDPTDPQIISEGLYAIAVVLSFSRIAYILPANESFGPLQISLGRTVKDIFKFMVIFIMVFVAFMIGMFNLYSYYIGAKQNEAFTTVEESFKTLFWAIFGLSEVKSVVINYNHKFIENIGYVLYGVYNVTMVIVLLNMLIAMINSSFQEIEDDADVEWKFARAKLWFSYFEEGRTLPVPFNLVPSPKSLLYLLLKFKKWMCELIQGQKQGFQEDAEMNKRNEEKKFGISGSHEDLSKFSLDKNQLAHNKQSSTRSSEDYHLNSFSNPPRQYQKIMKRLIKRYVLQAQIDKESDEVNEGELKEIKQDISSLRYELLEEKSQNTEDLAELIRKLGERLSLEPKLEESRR
# TRPC4 PAM – allosteric potentiators of mouse TRPC4 channel. Q9QUQ5. HEK293 TRPC4beta/mu-opioid, DAMGO EC20, Fluo-4 Ca2+ flux; active compounds read high. B-score at 10 µM. hit rate 0.42% among 310,000;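 active = B-score of calcium response area above 5 SD of library B-scores, with initial fluorescence ratio within 5 SD of library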;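 note: B-score of integrated fluorescence ratio over time as area under calcium response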
# TRPC4 inh – blocks the mouse TRPC4 cation channel; Q9QUQ5; HEK293 TRPC4beta/mu-opioid, DAMGO-evoked Fluo4 calcium flux; active compounds read low; B-score at 10 µM; hit rate 0.39% among 300,000; AID 2247;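 active = B-score over 3 SD under the library average, no early fluorescence shift, positive overall ratio signal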
#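 Assay system: TRPC4beta/mu-opioid receptor HEK293 cell line; compound dosing: single concentration per test compound; detection: Fluo4 Ca2+ flux fluorescence; evaluation: per-well B score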
# TRPC6 activator – mouse TRPC6 channel activation; AID 2550; hit rate 0.13% among 310,000; HEK293-TRPC6 membrane potential dye fluorescence; active compounds read high; B-score at 10 µM;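 active = B-score of the integrated fluorescence ratio above library mean plus 3 SD, and starting fluorescence ratio within library mean plus 5 SD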;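 note: higher score means more depolarization so channel activation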
# The depositor's hits bear a star; i = inactive; . = no result shown.
SMILES,CR mimetic SO,TRPC4 act,TRPC6 inh,TRPC4 PAM,TRPC4 inh,TRPC6 activator
CCOC(=O)c1c(N)c2cc([N+](=O)[O-])ccc2n1C,102,i,i,i,i,i
COc1ccccc1N1CCN(CCCNC(=O)Nc2ccccc2)CC1,98,i,i,i,-6*,i
COC(=O)c1cn(-c2ccccc2)nc1-c1ccc(OC)cc1,107,i,i,i,i,i
COc1cccc(/C=C2\SC(=S)N(CCC(=O)N3CCCCC3)C2=O)c1,118,i,i,i,i,i
COc1ccc(C(=O)NCC(=O)OCC(=O)NC(=O)c2ccc(C(C)(C)C)cc2)cc1OC,145,.,.,.,.,.
COc1ccc(CCNC(=O)c2cc3c(=O)n(C)c4ccccc4c3n2C)c(OC)c1,61*,i,i,i,i,i
O=C(C1CCCN(Cc2ccncc2)C1)N1CCc2ccccc2C1 (centres undefined),100,164*,i,i,i,i
Cc1oc(-c2ccccc2Cl)nc1CS(=O)CC(=O)NCCCN1CC(C)CC(C)C1 (centres undefined),102,95*,i,i,i,i
Cc1ccc(C(=O)C(c2ccccc2)N2Cc3ccccc3C2=N)cc1 (centres undefined),103,210*,i,i,i,i
CC(C)(Sc1cc(C(C)(C)C)c(O)c(C(C)(C)C)c1)Sc1cc(C(C)(C)C)c(O)c(C(C)(C)C)c1,102,83*,i,i,i,i
Cc1ccc(S(=O)(=O)N2CC=C(C(=O)NC3CCCC3)CC2)cc1,98,i,i,i,i,i
Cc1cccc(C(=O)NNC(=O)c2ccc(Cl)cc2)c1O,99,i,i,i,i,i
C/C(N)=C(/C#N)C(=O)COC(=O)c1ccncc1,104,i,i,i,i,i
CC(C)Cc1nc(N2CCN(C(=O)c3ccccc3)CC2)c(C#N)c2c1CCC2,106,i,i,13*,i,i
O=C(NCCN1CCN(c2ccccc2)CC1)C1CCN(S(=O)(=O)c2cccc3nonc23)CC1,113,i,i,i,i,i
COc1ccccc1CN=C1Nc2ccccc2CS1,100,71*,i,i,i,i
Cc1cc(CNC(=O)COc2ccccc2F)c2ccccc2n1,98,i,i,i,i,i
Cc1nc(NC(=O)c2ccc(Cl)cc2)nc2cc3c(cc12)OCO3,93,i,i,i,i,i
N=C1c2ccccc2CN1NC(=O)c1cccc(S(=O)(=O)N2CCCCC2)c1,120,49*,i,i,i,i
Cc1ccc(Cl)cc1N1CCN(Cc2nc3c(c(=O)[nH]c(=O)n3C)n2CCc2ccccc2)CC1,109,i,i,i,i,i
CC(C)(C)c1ccc(OCCNCc2ccccc2)cc1,104,i,i,i,i,i
O=C(CN1CCN(c2ccc([N+](=O)[O-])cc2)CC1)c1ccccc1,97,i,i,11*,i,i
CC(C)C[C@@H](CO)N1CCN(Cc2ccccc2)CCC1=O,95,i,i,i,i,i
O=C(CC1C(=O)NCCN1C(=O)Nc1ccccc1)Nc1cc(Cl)cc(Cl)c1 (centres undefined),105,i,i,16*,i,i
CN(CC(=O)Nc1ccc(SC(F)F)cc1)C1CCCCC1,89,i,i,i,-6*,i
O=C(N/N=C/c1ccc(OCc2cnc(Cl)s2)cc1)c1ccncc1,112,i,i,i,i,i
Cc1ccc2[nH]c(=O)c3cc(C(=O)N(C)c4ccc(C)c(C)c4)sc3c2c1,122,i,i,i,i,i
Cc1ccc(Nc2nc(N/N=C/c3c[nH]c4ccccc34)nc(N3CCOCC3)n2)cc1,106,i,i,i,i,i
Cc1ccn2c(NC3CCCC3)c(-c3cccs3)nc2c1,94,i,i,i,-6*,i
CCN1CCN(C(=S)Nc2ccsc2C(=O)OC)CC1,93,57*,i,i,i,i
